Consider five molecules from ChEMBL document CHEMBL1149171, “Development of orally bioavailable bicyclic pyrazolones as inhibitors of tumor necrosis factor-alpha production” (J Med Chem, 2004).

Data set [1] in a line: Solubility was determined. It counts as ADME, Rattus norvegicus. An outline of the steps:
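Shake-flask method in 50 mM phosphate buffer, pH 7.4, ionic strength 0.15 M, with 24 h equilibration. Supernatant was centrifuged and filtered, diluted with acetonitrile, and quantified by UV-vis against calibration standards in 1:1 acetonitrile/buffer.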

For data set [2], the target named is MAP kinase p38 (Homo sapiens, UniProt O15264+Q15759+Q16539+P53778). Nature of the data set: Inhibition of human Mitogen-activated protein kinase p38. Format: protein assay.
Data set [3] concerns the target Glycogen synthase kinase-3 beta (Homo sapiens) (UniProt P49841). Nature of the data set: Inhibition of Glycogen synthase kinase-3 beta at 1 uM. Further details: scale not given: the % may be the effect or the level left. Put shortly:
(§1)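 Kinase selectivity panel. Each kinase tested with compound at 1 µM and ATP at its K_m, in triplicate. Activity is given as a percentage of control incubations; SD typically 10%.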

Data set [4] concerns the target Mitogen-activated protein kinase 10 (Homo sapiens) (UniProt P53779). Nature of the data set: Inhibition of c-Jun N-terminal kinase 3 at 1 uM. Further details: scale not given: the % may be the effect or the level left. An outline of the steps: as §1
A short description of data set [5]: Metabolism was measured as percent loss at 4 hr in rat hepatocytes. It counts as ADME, Hepatocyte. As to conditions: read-out: Metabolism. An outline of the steps: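 Plated Sprague-Dawley rat hepatocytes on matrigel at 37 °C, 0.25 µM compound, in triplicate. Samples taken at 0, 2 and 4 h and pooled across compounds after incubation, with internal standard added. Analysis by reverse-phase HPLC/MS/MS. Analyte/internal-standard area ratio at 4 h divided by the 0 h ratio gives percent loss.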

In data set [6] the target is Dual specificity mitogen-activated protein kinase kinase 1 (MEK1, MAP2K1) (Homo sapiens) (UniProt Q02750). Nature of the data set: Inhibition of Dual specificity mitogen activated protein kinase kinase 1 at 1 uM. Also on record: scale not given: the % may be the effect or the level left.
Dual specificity mitogen-activated protein kinase kinase 1 (MEK1, MAP2K1) (Homo sapiens), sequence (Q02750 whole entry, looked up): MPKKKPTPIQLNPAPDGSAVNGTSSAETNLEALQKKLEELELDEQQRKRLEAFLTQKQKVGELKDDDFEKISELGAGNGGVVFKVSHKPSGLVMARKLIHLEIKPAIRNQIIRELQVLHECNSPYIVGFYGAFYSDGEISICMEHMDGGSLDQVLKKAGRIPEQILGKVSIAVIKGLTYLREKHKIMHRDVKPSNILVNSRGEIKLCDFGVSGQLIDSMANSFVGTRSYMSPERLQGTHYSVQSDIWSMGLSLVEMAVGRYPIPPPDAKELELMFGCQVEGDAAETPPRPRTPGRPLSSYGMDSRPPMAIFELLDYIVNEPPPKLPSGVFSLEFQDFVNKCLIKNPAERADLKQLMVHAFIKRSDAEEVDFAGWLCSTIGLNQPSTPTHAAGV
The target in data set [7] is MAP kinase-activated protein kinase 2 (Homo sapiens) (UniProt P49137). Nature of the data set: Inhibition of MAPKAP-K2 kinase at 1 uM. Also on record: scale not given: the % may be the effect or the level left. An outline of the steps: as §1
MAP kinase-activated protein kinase 2 (Homo sapiens), sequence (P49137 whole entry, looked up): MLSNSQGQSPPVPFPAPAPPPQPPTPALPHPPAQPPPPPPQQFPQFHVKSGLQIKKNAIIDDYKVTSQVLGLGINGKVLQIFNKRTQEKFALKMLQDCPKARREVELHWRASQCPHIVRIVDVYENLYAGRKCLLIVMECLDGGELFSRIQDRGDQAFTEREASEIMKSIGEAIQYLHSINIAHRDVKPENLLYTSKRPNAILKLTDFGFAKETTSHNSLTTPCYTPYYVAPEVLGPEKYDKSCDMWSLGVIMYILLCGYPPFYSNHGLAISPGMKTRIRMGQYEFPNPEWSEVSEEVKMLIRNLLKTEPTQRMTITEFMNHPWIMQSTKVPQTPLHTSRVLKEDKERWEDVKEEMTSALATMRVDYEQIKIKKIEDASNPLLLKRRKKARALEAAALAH
Data set [8] concerns the target Tyrosine-protein kinase Lck (Homo sapiens) (UniProt P06239). Nature of the data set: Inhibition of p56 Lck tyrosine kinase at 1 uM. Also on record: scale not given: the % may be the effect or the level left. An outline of the steps: as §1
Data set [9] has as its target Mitogen-activated protein kinase 3 (Homo sapiens) (UniProt P27361). Nature of the data set: Inhibition of Mitogen-activated protein kinase 3 at 1 uM. Also on record: scale not given: the % may be the effect or the level left. Put shortly: as §1
Data set [10] has as its target RAC-alpha serine/threonine-protein kinase (Homo sapiens) (UniProt P31749). Nature of the data set: Inhibition of Protein kinase B alpha (Akt) at 1 uM. Also on record: scale not given: the % may be the effect or the level left. Put shortly:
as §1

The target in data set [11] is Cyclin-dependent kinase 2/cyclin A (Homo sapiens) (UniProt P24941+P20248+P78396). Nature of the data set: Inhibition of Cyclin-dependent kinase 2-cyclin A at 1 uM. It counts as protein-complex assay. Further details: scale not given: the % may be the effect or the level left. An outline of the steps: as §1
Data set [12] has as its target RAF proto-oncogene serine/threonine-protein kinase (Homo sapiens) (UniProt P04049). Nature of the data set: Inhibition of RAF proto-oncogene serine/threonine-protein kinase at 1 uM. Further details: scale not given: the % may be the effect or the level left. Put shortly: as §1
The target in data set [13] is Mitogen-activated protein kinase 9 (Homo sapiens) (UniProt P45984). Nature of the data set: Inhibition of c-Jun N-terminal kinase 2-alpha 2 at 1 uM. Further details: scale not given: the % may be the effect or the level left. An outline of the steps:
as §1

The nature of data set [14]: Oral bioavailability in rat. Format: ADME, organism-based. Particulars: in vivo.
For data set [15], the target named is Mitogen-activated protein kinase 8 (Homo sapiens) (UniProt P45983). Nature of the data set: Inhibition of c-Jun N-terminal kinase 1-alpha 1 at 1 uM. Further details: scale not given: the % may be the effect or the level left. An outline of the steps: as §1
Mitogen-activated protein kinase 8 (Homo sapiens), sequence (P45983 whole entry): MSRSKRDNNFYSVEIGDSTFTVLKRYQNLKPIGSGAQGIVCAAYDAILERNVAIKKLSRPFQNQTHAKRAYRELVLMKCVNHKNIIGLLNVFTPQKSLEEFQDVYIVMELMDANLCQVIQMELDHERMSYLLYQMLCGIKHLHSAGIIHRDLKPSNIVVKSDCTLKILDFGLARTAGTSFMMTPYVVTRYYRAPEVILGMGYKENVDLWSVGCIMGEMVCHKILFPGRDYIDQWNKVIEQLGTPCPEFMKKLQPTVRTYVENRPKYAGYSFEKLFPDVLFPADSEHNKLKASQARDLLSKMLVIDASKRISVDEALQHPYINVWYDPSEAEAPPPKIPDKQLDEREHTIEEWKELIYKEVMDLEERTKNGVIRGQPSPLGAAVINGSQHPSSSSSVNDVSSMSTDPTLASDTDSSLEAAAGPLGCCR
Data set [16] deals with T1, Dual specificity mitogen-activated protein kinase kinase 4 (Homo sapiens) (UniProt P45985).
T1 sequence (whole entry): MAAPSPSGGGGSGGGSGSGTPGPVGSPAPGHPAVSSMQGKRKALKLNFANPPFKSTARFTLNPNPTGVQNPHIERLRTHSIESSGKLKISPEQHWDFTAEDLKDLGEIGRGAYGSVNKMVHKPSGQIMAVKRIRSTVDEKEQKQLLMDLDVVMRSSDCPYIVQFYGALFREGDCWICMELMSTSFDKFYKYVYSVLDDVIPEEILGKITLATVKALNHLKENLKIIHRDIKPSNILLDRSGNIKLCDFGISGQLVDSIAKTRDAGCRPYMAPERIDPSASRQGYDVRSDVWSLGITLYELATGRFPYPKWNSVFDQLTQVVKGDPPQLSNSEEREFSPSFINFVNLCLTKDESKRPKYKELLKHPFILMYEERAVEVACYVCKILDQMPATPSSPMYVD
Nature of the data set: Inhibition of MKK4/SKK1 kinase at 1 uM. Further details: scale not given: the % may be the effect or the level left. An outline of the steps:
as §1

For data set [17], the target named is Mitogen-activated protein kinase 1 (Homo sapiens) (UniProt P28482). Nature of the data set: Inhibition of ERK2/MAPK2 kinase at 1 uM. Also on record: scale not given: the % may be the effect or the level left. Put shortly:
as §1

Data set [18] addresses Cyclin-dependent kinase 1/cyclin B (Homo sapiens) (UniProt P06493+P14635+Q8WWL7+O95067). Nature of the data set: Inhibition of Cyclin-dependent kinase 1-cyclin B at 1 uM. It counts as protein-complex assay. Further details: scale not given: the % may be the effect or the level left. An outline of the steps: as §1
Data set [19] concerns the target Mitogen-activated protein kinase 3 (Homo sapiens) (UniProt P27361). Nature of the data set: Inhibition of Mitogen-activated protein kinase 3 kinase at 1 uM. Further details: scale not given: the % may be the effect or the level left. Put shortly:
as §1

The nature of data set [20]: Inhibition of MAPK1/IKKB kinase at 1 uM. Further details: scale not given: the % may be the effect or the level left. Put shortly: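 Kinase panel, tested at 1 µM compound with ATP at its K_m, in triplicate. Activity is expressed as a percentage of that in control incubations.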

Values after ≈ are worked out from the molar mass of the structure shown.

One may read the solubility as how much of the substance goes into solution per volume. Broadly, the IC50 is the concentration that inhibits the measured activity by half. Usually bioavailability stands for the share of a dose that reaches the circulation, judged against a reference dose that is usually intravenous.

Mitogen-activated protein kinase 9 (Homo sapiens), sequence (P45984 whole entry, looked up): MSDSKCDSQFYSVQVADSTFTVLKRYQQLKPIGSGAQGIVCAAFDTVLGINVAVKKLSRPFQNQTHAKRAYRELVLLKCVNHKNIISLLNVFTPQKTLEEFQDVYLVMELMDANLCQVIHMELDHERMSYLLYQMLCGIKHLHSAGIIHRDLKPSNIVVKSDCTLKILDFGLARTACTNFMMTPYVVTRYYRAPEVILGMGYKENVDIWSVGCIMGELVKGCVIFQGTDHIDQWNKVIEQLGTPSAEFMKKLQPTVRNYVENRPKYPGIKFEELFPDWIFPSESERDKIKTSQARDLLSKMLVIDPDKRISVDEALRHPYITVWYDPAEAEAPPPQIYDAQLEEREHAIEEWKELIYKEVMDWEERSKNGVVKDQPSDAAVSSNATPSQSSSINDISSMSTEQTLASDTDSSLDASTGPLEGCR
Mitogen-activated protein kinase 3 (Homo sapiens), sequence (P27361 whole entry): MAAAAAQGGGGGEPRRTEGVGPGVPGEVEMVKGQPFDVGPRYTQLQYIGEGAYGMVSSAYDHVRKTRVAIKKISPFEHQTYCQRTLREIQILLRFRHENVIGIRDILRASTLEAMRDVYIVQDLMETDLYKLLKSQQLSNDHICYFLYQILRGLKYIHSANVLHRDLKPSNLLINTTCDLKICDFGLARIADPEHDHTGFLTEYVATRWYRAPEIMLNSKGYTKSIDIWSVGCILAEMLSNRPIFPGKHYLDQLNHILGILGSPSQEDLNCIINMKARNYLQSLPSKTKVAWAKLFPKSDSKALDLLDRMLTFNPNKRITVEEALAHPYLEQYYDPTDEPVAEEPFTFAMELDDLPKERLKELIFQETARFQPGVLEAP
RAF proto-oncogene serine/threonine-protein kinase (Homo sapiens), sequence (P04049 whole entry): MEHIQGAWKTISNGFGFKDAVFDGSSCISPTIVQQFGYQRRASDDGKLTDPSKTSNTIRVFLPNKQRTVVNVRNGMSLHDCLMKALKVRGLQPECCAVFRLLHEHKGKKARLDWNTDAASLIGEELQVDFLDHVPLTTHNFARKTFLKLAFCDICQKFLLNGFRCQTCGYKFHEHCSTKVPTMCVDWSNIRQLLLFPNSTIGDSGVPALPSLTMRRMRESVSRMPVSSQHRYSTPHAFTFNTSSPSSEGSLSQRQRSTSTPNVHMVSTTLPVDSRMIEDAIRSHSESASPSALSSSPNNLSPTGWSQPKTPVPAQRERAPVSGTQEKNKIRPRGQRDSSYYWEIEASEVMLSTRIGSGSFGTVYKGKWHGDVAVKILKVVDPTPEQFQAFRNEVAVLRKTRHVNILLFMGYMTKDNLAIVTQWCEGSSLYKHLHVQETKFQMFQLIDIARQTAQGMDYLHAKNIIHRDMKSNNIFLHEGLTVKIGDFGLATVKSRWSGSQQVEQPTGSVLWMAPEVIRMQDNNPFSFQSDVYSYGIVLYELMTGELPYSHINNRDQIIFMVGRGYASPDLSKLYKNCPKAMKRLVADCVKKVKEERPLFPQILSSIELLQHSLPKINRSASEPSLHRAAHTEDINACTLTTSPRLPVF
Glycogen synthase kinase-3 beta (Homo sapiens), sequence (P49841 whole entry, looked up): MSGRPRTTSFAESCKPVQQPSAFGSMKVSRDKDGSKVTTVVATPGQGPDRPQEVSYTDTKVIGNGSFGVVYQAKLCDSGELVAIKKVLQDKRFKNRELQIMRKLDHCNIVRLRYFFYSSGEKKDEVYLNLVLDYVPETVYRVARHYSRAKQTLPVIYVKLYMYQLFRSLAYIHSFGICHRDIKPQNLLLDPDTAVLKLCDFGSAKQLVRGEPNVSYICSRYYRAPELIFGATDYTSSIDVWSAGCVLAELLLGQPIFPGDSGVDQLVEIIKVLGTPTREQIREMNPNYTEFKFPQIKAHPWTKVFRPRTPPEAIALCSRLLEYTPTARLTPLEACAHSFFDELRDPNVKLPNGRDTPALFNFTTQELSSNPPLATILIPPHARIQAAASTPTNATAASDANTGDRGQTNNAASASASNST
RAC-alpha serine/threonine-protein kinase (Homo sapiens), sequence (P31749 whole entry): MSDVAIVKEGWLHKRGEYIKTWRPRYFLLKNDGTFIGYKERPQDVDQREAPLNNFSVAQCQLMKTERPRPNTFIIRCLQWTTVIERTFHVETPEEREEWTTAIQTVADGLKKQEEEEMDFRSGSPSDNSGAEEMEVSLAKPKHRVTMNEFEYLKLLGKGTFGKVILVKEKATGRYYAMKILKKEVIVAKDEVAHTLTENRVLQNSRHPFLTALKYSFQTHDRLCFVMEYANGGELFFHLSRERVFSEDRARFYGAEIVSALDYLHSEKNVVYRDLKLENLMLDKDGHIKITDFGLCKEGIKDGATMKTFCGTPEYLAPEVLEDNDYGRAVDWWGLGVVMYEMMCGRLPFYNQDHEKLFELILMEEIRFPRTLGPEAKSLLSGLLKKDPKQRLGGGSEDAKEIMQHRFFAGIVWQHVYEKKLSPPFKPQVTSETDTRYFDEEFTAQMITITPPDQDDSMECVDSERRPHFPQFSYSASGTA
Mitogen-activated protein kinase 1 (Homo sapiens), sequence (P28482 whole entry): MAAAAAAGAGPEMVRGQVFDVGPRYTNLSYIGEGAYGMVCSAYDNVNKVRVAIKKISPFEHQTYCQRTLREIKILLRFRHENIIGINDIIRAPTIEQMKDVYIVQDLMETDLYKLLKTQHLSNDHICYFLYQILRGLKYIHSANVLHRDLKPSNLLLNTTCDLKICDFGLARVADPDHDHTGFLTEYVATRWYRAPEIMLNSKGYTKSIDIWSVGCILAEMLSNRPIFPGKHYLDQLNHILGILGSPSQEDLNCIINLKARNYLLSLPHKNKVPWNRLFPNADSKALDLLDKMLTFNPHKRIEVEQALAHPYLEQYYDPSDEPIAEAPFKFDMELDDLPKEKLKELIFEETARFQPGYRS
Mitogen-activated protein kinase 10 (Homo sapiens), sequence (P53779 whole entry): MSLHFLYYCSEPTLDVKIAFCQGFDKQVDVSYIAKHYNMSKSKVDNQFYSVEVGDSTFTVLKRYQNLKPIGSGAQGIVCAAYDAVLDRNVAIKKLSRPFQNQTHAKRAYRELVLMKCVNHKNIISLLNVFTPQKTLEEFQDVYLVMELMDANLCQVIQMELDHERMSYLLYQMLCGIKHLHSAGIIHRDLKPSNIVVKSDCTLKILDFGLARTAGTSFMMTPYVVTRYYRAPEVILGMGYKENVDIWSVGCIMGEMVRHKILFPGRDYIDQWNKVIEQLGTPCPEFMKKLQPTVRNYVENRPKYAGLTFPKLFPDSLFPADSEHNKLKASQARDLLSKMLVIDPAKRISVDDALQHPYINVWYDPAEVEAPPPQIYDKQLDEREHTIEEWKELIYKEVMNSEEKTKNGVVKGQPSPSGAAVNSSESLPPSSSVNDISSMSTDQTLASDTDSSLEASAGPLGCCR
Tyrosine-protein kinase Lck (Homo sapiens), sequence (P06239 2-509 limits assumed): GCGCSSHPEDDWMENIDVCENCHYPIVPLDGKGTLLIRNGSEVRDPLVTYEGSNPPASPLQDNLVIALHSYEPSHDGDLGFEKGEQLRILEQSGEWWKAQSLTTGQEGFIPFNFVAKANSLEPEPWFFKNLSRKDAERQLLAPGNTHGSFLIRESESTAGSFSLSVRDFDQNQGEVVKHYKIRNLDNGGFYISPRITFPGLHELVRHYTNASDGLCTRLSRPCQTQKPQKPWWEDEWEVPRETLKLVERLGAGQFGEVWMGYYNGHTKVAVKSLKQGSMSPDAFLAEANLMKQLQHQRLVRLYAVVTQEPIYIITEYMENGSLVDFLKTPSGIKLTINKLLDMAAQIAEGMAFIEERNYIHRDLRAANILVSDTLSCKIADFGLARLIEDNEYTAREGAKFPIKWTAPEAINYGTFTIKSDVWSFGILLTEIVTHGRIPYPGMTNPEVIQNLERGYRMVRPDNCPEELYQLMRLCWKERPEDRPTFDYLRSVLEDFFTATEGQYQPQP

`C[C@H](Nc1nccc(-c2c(-c3ccc(F)cc3)c(=O)n3n2CCC3)n1)c1ccccc1`: the solubility in [1] is 200 µg/mL (≈ 481 µM). In data set [2], this molecule gave an IC50 of 8 nM. Moreover, the Activity in data set [3] turned out to be 101%; in [4], 4%; in data set [6] it was 99%; in [7], 91%; in data set [8], 161%; in data set [9], 82%. Besides, the Activity in data set [10] came out at 98%; in data set [11] it was 117%; in [12], 61%; in [13] it was 8%; in data set [15], 52%; in data set [16] it was 166%. The Activity came out at 80% in data set [17] and 95% in [18]. Moreover, in data set [5], the metabolised at 4 h turned out to be 50%. In [14], this molecule returned a bioavailability of 29%.
In turn, `CC[C@H](C)Nc1nccc(-c2c(-c3ccc(F)cc3)c(=O)n3n2CCC3)n1` yielded a solubility in [1] of 460 µg/mL (≈ 1250 µM). In data set [5], the metabolised at 4 h is 60%. In [14], this molecule had a bioavailability of 10%.
With `C[C@H](Nc1nccc(-c2c(-c3ccc(F)cc3)c(=O)n3n2CCC3)n1)C(C)(C)O`, the solubility in data set [1] was 1850 µg/mL (≈ 4650 µM). The IC50 in data set [2] stood at 54 nM. Besides, the Activity was found to be 9% in data set [19]; 99% in data set [3]; 36% in data set [4]; 95% in data set [6]; 112% in [7]; 141% in data set [8]. Also, the Activity in data set [10] worked out at 119%; in data set [20], 111%; in data set [11] it was 101%; in data set [12], 91%; in data set [13], 73%; in data set [15], 105%. The Activity in data set [16] was determined as 117%; in data set [17], 108%; in [18] it was 99%. Also, the metabolised at 4 h in [5] is 29%. In [14], the bioavailability worked out at 25%.
`COC[C@H](C)Nc1nccc(-c2c(-c3ccc(F)cc3)c(=O)n3n2CCC3)n1` had a solubility in [1] of 840 µg/mL (≈ 2190 µM). For the same molecule, the IC50 in data set [2] is on record as 27 nM. Further, the Activity in data set [19] was determined as 96%; in [3], 72%; in data set [4] it was 5%; in data set [6], 102%; in data set [7], 113%; in [10], 89%. Also, the Activity in [11] was determined as 108%; in data set [12], 55%; in [13] it was 8%; in [15] it was 65%; in data set [16], 90%; in data set [17], 98%. In addition, the Activity in [18] turned out to be 96%. Also, in data set [5], the metabolised at 4 h is below 5%. The bioavailability in data set [14] turned out to be 63%.
`O=c1c(-c2ccc(F)cc2)c(-c2ccnc(NCc3ccccc3)n2)n2n1CCC2` returned a solubility in [1] of 100 µg/mL (≈ 249 µM). Besides, in [5], the metabolised at 4 h came to 46%. Besides, in data set [14], the bioavailability was 18%.
